Calls of active or inactive are those of the source. The rule behind the calls is not given here.
Assays:
Format in all cases: cell-based
[1] = target: T1, von Hippel-Lindau disease tumor suppressor/Protein deacetylase HDAC6 (Homo sapiens, UniProt Q9UBN7+P40337); assay: Protac activity at VHL/HDAC6 in human MM1S cells assessed as HDAC6 degradation at 100 nM measured after 6 hrs by ELISA
Summary of the method: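 Linker-length screen. MM1S cells were treated with degraders at 100 nM for 6 h, and HDAC6 protein level was quantified by in-cell ELISA.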
Target sequence in this assay (P40337 whole entry, looked up): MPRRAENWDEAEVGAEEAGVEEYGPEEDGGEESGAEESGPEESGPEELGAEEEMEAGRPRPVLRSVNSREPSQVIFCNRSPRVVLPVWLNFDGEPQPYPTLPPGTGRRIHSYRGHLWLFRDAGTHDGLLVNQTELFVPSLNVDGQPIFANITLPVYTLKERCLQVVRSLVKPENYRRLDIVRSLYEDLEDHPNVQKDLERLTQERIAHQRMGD
Target sequence in this assay (Q9UBN7 whole entry, looked up): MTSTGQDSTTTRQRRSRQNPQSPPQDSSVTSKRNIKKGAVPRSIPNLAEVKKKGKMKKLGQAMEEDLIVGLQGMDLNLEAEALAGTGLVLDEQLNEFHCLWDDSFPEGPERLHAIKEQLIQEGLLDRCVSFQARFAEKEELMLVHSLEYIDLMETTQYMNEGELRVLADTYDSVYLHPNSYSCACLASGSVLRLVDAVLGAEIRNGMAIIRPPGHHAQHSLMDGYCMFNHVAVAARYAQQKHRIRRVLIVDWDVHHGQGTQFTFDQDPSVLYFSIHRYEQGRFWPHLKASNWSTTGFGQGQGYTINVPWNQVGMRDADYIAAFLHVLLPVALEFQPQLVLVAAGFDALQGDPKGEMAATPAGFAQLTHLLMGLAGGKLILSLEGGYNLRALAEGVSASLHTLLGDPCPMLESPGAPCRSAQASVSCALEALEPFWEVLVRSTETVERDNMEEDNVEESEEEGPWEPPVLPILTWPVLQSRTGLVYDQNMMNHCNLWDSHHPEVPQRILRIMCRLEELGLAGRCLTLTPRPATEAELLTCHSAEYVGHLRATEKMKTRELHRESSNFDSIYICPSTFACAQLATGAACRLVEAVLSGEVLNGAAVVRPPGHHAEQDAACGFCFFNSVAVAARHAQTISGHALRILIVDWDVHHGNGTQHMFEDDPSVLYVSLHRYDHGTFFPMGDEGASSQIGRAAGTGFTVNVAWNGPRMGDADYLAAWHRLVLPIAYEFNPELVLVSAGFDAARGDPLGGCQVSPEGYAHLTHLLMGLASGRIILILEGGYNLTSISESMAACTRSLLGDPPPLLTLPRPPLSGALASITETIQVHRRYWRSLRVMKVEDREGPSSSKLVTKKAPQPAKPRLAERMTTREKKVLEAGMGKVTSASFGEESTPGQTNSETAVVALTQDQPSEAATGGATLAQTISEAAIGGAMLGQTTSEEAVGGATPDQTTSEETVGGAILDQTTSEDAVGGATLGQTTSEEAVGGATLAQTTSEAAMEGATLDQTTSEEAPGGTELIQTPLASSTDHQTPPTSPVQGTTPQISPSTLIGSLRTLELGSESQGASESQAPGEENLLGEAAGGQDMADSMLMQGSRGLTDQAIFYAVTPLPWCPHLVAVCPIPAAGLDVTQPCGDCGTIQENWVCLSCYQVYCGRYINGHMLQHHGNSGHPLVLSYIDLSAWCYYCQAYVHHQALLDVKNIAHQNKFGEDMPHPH

[2] = target: T1, von Hippel-Lindau disease tumor suppressor/Protein deacetylase HDAC6; assay: Protac activity at VHL/HDAC6 in human MM1S cells assessed as HDAC6 degradation at 100 nM measured after 6 hrs by Western blot analysis
Summary of the method: (§1)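 MM1S cells were treated with degraders at 100 nM for 6 h. Lysates were analysed by Western blot for HDAC6 and acetylated tubulin.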
Target sequence in this assay (P40337 whole entry, looked up): as the sequence (P40337 whole entry, looked up) above
Target sequence in this assay (Q9UBN7 whole entry, looked up): as the sequence (Q9UBN7 whole entry, looked up) above

[3] = target: T1, von Hippel-Lindau disease tumor suppressor/Protein deacetylase HDAC6; assay: Protac activity at VHL/HDAC6 in human MM1S cells assessed as increase in tubulin acetylation at 100 nM measured after 6 hrs by Western blot analysis; summary of the method: as §1
Target sequence in this assay (P40337 whole entry, looked up): as the sequence (P40337 whole entry, looked up) above
Target sequence in this assay (Q9UBN7 whole entry, looked up): as the sequence (Q9UBN7 whole entry, looked up) above

[4] = target: T1, von Hippel-Lindau disease tumor suppressor/Protein deacetylase HDAC6; assay: Protac activity at VHL/HDAC6 in human MM1S cells measured after 6 hrs by ELISA
Summary of the method: (§2)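 MM1S multiple myeloma cells exposed to degraders for 6 h. HDAC6 protein level was read by in-cell ELISA; dose-response ran from 1 nM to 3 μM. DC50 and Dmax were derived from the dose-response curve.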

[5] = target: T1, von Hippel-Lindau disease tumor suppressor/Protein deacetylase HDAC6; assay: Protac activity at VHL/HDAC6 in human MM1S cells measured after 6 hrs by ELISA relative to control; summary of the method: as §2
Target sequence in this assay (P40337 whole entry, looked up): as the sequence (P40337 whole entry, looked up) above
Target sequence in this assay (Q9UBN7 whole entry, looked up): as the sequence (Q9UBN7 whole entry, looked up) above

[6] = target: T1, von Hippel-Lindau disease tumor suppressor/Protein deacetylase HDAC6; assay: Protac activity at VHL/HDAC6 in human MM1S cells assessed as HDAC6 degradation at 10 nM measured after 4 hrs by Western blot analysis
Summary of the method: (§3)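 Dose-response in MM1S cells treated with degrader from 1 nM to 30 μM for 4 h. Lysates were immunoblotted for HDAC6 and acetylated tubulin.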
Target sequence in this assay (P40337 whole entry, looked up): as the sequence (P40337 whole entry, looked up) above
Target sequence in this assay (Q9UBN7 whole entry, looked up): as the sequence (Q9UBN7 whole entry, looked up) above

[7] = target: T1, von Hippel-Lindau disease tumor suppressor/Protein deacetylase HDAC6; assay: Protac activity at VHL/HDAC6 in human MM1S cells assessed as HDAC6 degradation at 100 nM measured after 4 hrs by Western blot analysis; summary of the method: as §3
Target sequence in this assay (P40337 whole entry, looked up): as the sequence (P40337 whole entry, looked up) above
Target sequence in this assay (Q9UBN7 whole entry, looked up): as the sequence (Q9UBN7 whole entry, looked up) above

[8] = target: T1, von Hippel-Lindau disease tumor suppressor/Protein deacetylase HDAC6; assay: Protac activity at VHL/HDAC6 in human MM1S cells assessed as compound-VHL complex formation at 3 uM after 6 hrs
[9] = target: T1, von Hippel-Lindau disease tumor suppressor/Protein deacetylase HDAC6; assay: Protac activity at VHL/HDAC6 in human MM1S cells assessed as compound-HDAC6 complex formation at 3 uM after 6 hrs
[10] = target: T1, von Hippel-Lindau disease tumor suppressor/Protein deacetylase HDAC6; assay: Protac activity at VHL/HDAC6 in human MM1S cells assessed as induction of tubulin acetylation after 4 hrs by Western blot analysis; summary of the method: as §3
[11] = target: T1, von Hippel-Lindau disease tumor suppressor/Protein deacetylase HDAC6; assay: Protac activity at VHL/HDAC6 in human MM1S cells assessed as induction of tubulin acetylation at 1 uM after 4 hrs by Western blot analysis; summary of the method: as §3
[12] = target: T1, von Hippel-Lindau disease tumor suppressor/Protein deacetylase HDAC6; assay: Protac activity at VHL/HDAC6 in human MM1S cells assessed as increase in tubulin acetylation at 300 nM after 4 hrs by Western blot analysis; summary of the method: as §3
[13] = target: von Hippel-Lindau disease tumor suppressor/Histone deacetylase 1 (Homo sapiens) (UniProt Q13547+P40337); assay: Protac activity at VHL/HDAC1 in human MM1S cells assessed as HDAC1 degradation at 100 nM after 4 hrs by Western blot analysis
[14] = target: von Hippel-Lindau disease tumor suppressor/Histone deacetylase 2 (Homo sapiens) (UniProt Q92769+P40337); assay: Protac activity at VHL/HDAC2 in human MM1S cells assessed as HDAC2 degradation at 100 nM after 4 hrs by Western blot analysis
[15] = target: von Hippel-Lindau disease tumor suppressor/Histone deacetylase 3 (Homo sapiens) (UniProt O15379+P40337); assay: Protac activity at VHL/HDAC3 in human MM1S cells assessed as HDAC3 degradation at 100 nM after 4 hrs by Western blot analysis
[16] = target: von Hippel-Lindau disease tumor suppressor/Histone deacetylase 4 (Homo sapiens) (UniProt P56524+P40337); assay: Protac activity at VHL/HDAC4 in human MM1S cells assessed as HDAC4 degradation at 100 nM after 4 hrs by Western blot analysis
[17] = target: von Hippel-Lindau disease tumor suppressor/Histone deacetylase 5 (Homo sapiens) (UniProt Q9UQL6+P40337); assay: Protac activity at VHL/HDAC5 in human MM1S cells assessed as HDAC5 degradation at 100 nM after 4 hrs by Western blot analysis
[18] = target: von Hippel-Lindau disease tumor suppressor/Histone deacetylase 7 (Homo sapiens) (UniProt Q8WUI4+P40337); assay: Protac activity at VHL/HDAC7 in human MM1S cells assessed as HDAC7 degradation at 100 nM after 4 hrs by Western blot analysis
[19] = target: von Hippel-Lindau disease tumor suppressor/DNA-binding protein Ikaros (Homo sapiens) (UniProt P40337+Q13422); assay: Protac activity at VHL/IKZF1 in human MM1S cells assessed as IKZF1 degradation at 100 nM after 4 hrs by Western blot analysis
[20] = target: von Hippel-Lindau disease tumor suppressor/Zinc finger protein Aiolos (Homo sapiens) (UniProt P40337+Q9UKT9); assay: Protac activity at VHL/IKZF3 in human MM1S cells assessed as IKZF3 degradation at 100 nM after 4 hrs by Western blot analysis
[21] = target: T1, von Hippel-Lindau disease tumor suppressor/Protein deacetylase HDAC6; assay: Protac activity at VHL/HDAC6 in human MM1S cells assessed as tubulin acetylation at 100 nM to 1 microM after 6 hrs by Western blot analysis
[22] = target: T1, von Hippel-Lindau disease tumor suppressor/Protein deacetylase HDAC6; assay: Protac activity at VHL/HDAC6 in human MM1S cells assessed as reduction in protein level at 100 nM after 30 mins by Western blot analysis
[23] = target: T1, von Hippel-Lindau disease tumor suppressor/Protein deacetylase HDAC6; assay: Protac activity at VHL/HDAC6 in human MM1S cells assessed as reduction in protein level at 100 nM after 4 hrs by Western blot analysis
[24] = target: T1, von Hippel-Lindau disease tumor suppressor/Protein deacetylase HDAC6; assay: Protac activity at VHL/HDAC6 in human MM1S cells assessed as HDAC6 degradation at 100 nM pretreated for 1 hr in presence of proteasome inhibitor MG132 by Western blot analysis
Summary of the method: (§4)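 MM1S cells were pretreated for 1 h with a pathway inhibitor or competing ligand, then given degrader at 100 nM. HDAC6 was read by Western blot. Pretreatment levels: MG132 1 μM, bortezomib 1 μM, MLN4924 5 μM, Next-A 5 μM; VHL-1 was titrated.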

[25] = target: T1, von Hippel-Lindau disease tumor suppressor/Protein deacetylase HDAC6; assay: Protac activity at VHL/HDAC6 in human MM1S cells assessed as HDAC6 degradation at 100 nM pretreated for 1 hr in presence of proteasome inhibitor Bortezomib by Western blot analysis; summary of the method: as §4
[26] = target: T1, von Hippel-Lindau disease tumor suppressor/Protein deacetylase HDAC6; assay: Protac activity at VHL/HDAC6 in human MM1S cells assessed as HDAC6 degradation at 100 nM pretreated for 1 hr in presence of HDAC6 inhibitor Next-A by Western blot analysis; summary of the method: as §4
[27] = target: T1, von Hippel-Lindau disease tumor suppressor/Protein deacetylase HDAC6; assay: Protac activity at VHL/HDAC6 in human MM1S cells assessed as HDAC6 degradation at 100 nM pretreated for 1 hr in presence of 5 uM VHL-1 by Western blot analysis; summary of the method: as §4
[28] = target: T1, von Hippel-Lindau disease tumor suppressor/Protein deacetylase HDAC6; assay: Protac activity at VHL/HDAC6 in human HEK293T cells assessed as induction of HDAC degradation by Western blot analysis; details: HEK-293T
[29] = target: T1, von Hippel-Lindau disease tumor suppressor/Protein deacetylase HDAC6; assay: Protac activity at VHL/HDAC6 in human A549 cells assessed as induction of HDAC degradation by Western blot analysis
[30] = target: T1, von Hippel-Lindau disease tumor suppressor/Protein deacetylase HDAC6; assay: Protac activity at VHL/HDAC6 in human MCF7 cells assessed as induction of HDAC degradation by Western blot analysis
[31] = target: T1, von Hippel-Lindau disease tumor suppressor/Protein deacetylase HDAC6; assay: Protac activity at VHL/HDAC6 in human U87MG cells assessed as induction of HDAC degradation by Western blot analysis; details: U-87MG ATCC
[32] = target: T2, von Hippel-Lindau disease tumor suppressor/Protein deacetylase HDAC6 (Mus musculus) (UniProt Q9Z2V5+P40338); assay: Protac activity at VHL/HDAC6 in mouse 4935 cells assessed as HDAC6 degradation at 10 nM to 10 uM after 6 hrs by Western blot analysis
T2 sequence (P40338 whole entry, looked up): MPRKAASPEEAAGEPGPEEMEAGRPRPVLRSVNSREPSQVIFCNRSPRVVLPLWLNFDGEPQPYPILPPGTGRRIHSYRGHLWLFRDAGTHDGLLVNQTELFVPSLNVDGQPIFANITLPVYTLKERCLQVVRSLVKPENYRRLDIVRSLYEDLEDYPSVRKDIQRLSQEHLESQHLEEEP
T2 sequence (Q9Z2V5 whole entry, looked up): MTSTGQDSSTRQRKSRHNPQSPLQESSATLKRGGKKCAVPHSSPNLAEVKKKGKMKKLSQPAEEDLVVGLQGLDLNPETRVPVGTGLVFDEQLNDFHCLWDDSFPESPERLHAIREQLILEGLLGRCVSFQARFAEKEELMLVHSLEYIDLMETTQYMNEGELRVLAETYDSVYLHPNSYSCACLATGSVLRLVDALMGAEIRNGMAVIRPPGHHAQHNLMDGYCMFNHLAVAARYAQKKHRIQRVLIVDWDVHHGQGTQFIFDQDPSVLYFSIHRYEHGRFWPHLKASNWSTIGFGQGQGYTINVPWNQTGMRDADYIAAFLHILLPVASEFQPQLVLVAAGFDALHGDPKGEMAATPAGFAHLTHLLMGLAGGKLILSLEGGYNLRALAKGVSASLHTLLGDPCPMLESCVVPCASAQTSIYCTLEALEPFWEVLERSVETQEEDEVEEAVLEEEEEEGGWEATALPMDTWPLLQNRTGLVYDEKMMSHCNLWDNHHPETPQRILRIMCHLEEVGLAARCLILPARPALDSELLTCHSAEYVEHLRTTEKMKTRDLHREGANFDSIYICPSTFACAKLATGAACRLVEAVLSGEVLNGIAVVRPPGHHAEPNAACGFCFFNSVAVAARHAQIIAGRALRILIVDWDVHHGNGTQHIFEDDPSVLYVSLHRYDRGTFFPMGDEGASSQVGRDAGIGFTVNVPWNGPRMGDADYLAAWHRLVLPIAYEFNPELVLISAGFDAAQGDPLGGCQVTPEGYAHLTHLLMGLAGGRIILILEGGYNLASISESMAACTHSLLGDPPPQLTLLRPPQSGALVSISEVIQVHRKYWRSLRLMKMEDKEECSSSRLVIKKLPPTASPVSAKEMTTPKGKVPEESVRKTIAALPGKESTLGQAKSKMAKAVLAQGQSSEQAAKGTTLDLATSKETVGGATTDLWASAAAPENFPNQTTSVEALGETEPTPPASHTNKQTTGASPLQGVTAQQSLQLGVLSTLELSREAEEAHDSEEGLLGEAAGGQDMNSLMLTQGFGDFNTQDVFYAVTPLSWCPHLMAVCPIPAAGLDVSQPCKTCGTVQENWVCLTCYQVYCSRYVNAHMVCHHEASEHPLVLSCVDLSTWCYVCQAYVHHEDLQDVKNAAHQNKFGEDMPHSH
Summary of the method: (§5)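 Mouse 4935 cells were treated with degraders for 6 h, then analysed by Western blot for HDAC6 and acetylated tubulin.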

[33] = target: T2, von Hippel-Lindau disease tumor suppressor/Protein deacetylase HDAC6 (Mus musculus); assay: Protac activity at VHL/HDAC6 in mouse 4935 cells assessed as tubulin acetylation at 10 nM to 10 uM after 6 hrs by Western blot analysis; summary of the method: as §5
[34] = target: T3, von Hippel-Lindau disease tumor suppressor/Protein deacetylase HDAC6 (Mus musculus, UniProt Q9Z2V5+P40338); assay: Protac activity at VHL/HDAC6 in mouse 4935 cells assessed as HDAC6 degradation after 6 hrs by ELISA
T3 sequence (Q9Z2V5 whole entry): as the sequence (Q9Z2V5 whole entry, looked up) above
T3 sequence (P40338 whole entry): as the sequence (P40338 whole entry, looked up) above

[35] = target: T3, von Hippel-Lindau disease tumor suppressor/Protein deacetylase HDAC6; assay: Protac activity at VHL/HDAC6 in mouse 4935 cells assessed as HDAC6 degradation after 6 hrs by Western blot analysis; summary of the method: as §5
[36] = target: T2, von Hippel-Lindau disease tumor suppressor/Protein deacetylase HDAC6 (Mus musculus); assay: Protac activity at VHL/HDAC6 in mouse 4935 cells assessed as HDAC6 degradation after 6 hrs by ELISA relative to control

## CCCCN(Cc1ccc(C(=O)NO)cc1)C(=O)Nc1ccc(OCCCCCCCCCCCn2cc(CCCCC(=O)N[C@H](C(=O)N3C[C@H](O)C[C@H]3C(=O)NCc3ccc(-c4scnc4C)cc3)C(C)(C)C)nn2)cc1
[1]
  Activity: Active
[2]
  Activity: Active
[3]
  Activity: Active
[4]
  DC50: 7.1 nM
[5]
  Emax: 90%
[6]
  Activity: Active
[7]
  Activity: Active
[8]
  Activity: Active
[9]
  Activity: Active
[10]
  Activity: Dose-dependent effect
[11]
  Activity: Active
[12]
  Activity: Active
[13]
  Activity: inactive
[14]
  Activity: inactive
[15]
  Activity: inactive
[16]
  Activity: inactive
[17]
  Activity: inactive
[18]
  Activity: inactive
[19]
  Activity: inactive
[20]
  Activity: inactive
[21]
  Activity: Active
[22]
  Activity: Active
[23]
  Activity: Active
[24]
  Activity: inactive
[25]
  Activity: inactive
[26]
  Activity: inactive
[27]
  Activity: inactive
[28]
  Activity: Dose-dependent effect
[29]
  Activity: Dose-dependent effect
[30]
  Activity: Dose-dependent effect
[31]
  Activity: Dose-dependent effect
[32]
  Activity: Active
[33]
  Activity: Active
[34]
  DC50: 4.3 nM
[35]
  DC50: 12 nM
[36]
  Emax: 57%

Reference: ChEMBL document CHEMBL4602716, “Development of Selective Histone Deacetylase 6 (HDAC6) Degraders Recruiting Von Hippel-Lindau (VHL) E3 Ubiquitin Ligase” (ACS Med Chem Lett, 2020)
